In brackets after ≈: the same amount, converted by molar mass. Activity calls are given as the source filed them. No cut-off for these calls is given here.
Tests used:
[1] = biological target: T1, Cell division protein FtsZ (Mycobacterium tuberculosis) (UniProt P9WN95); test: Inhibition of Mycobacterium tuberculosis FtsZ polymerization expressed in Escherichia coli BL21 (DE3) using GTP as substrate by spectrofluorimetric analysis
T1 sequence (whole entry): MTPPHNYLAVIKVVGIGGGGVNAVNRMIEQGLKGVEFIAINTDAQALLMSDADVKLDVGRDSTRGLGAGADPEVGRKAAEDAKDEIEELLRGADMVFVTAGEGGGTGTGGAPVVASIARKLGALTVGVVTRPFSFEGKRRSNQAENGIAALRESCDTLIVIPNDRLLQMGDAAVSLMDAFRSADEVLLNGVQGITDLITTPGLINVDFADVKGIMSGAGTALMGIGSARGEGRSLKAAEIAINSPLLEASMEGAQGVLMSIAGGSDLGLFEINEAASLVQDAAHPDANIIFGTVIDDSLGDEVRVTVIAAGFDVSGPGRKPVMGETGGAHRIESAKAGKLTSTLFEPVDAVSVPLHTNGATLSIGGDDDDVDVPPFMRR

[2] = biological target: T1, Cell division protein FtsZ (Mycobacterium tuberculosis); test: Inhibition of Mycobacterium tuberculosis FtsZ polymerization expressed in Escherichia coli BL21 (DE3) using GTP as substrate assessed as disassembly of FtsZ at 40 to 80 uM by transmission electron microscopy
Summary of the method: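 His-tagged Mtb FtsZ (pET15b, BL21(DE3), Ni-NTA purified, Bradford-quantified) at 5 µM in 50 mM MES, 5 mM MgCl₂, 100 mM KCl, pH 6.5 was polymerized with 25 µM GTP at 37 °C for 30 min. Compound (40 or 80 µM, ethanol stock) was then added for 5 min more. Samples were diluted 2×, negatively stained with 1% uranyl acetate, and imaged by TEM.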

[3] = biological target: T1, Cell division protein FtsZ (Mycobacterium tuberculosis); test: Inhibition of Mycobacterium tuberculosis FtsZ polymerization expressed in Escherichia coli BL21 (DE3) using GTP as substrate assessed as reduction in protofilaments at 40 to 80 uM by transmission electron microscopy
Summary of the method: (§1)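 His-tagged Mtb FtsZ (pET15b, BL21(DE3), Ni-NTA purified) at 5 µM in 50 mM MES, 5 mM MgCl₂, 100 mM KCl, pH 6.5 was preincubated 15 min on ice with 40 or 80 µM compound (ethanol stock). GTP was added to 25 µM and samples were held at 37 °C for 30 min, then diluted 2×, stained with 1% uranyl acetate, and imaged by TEM.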

[4] = biological target: T1, Cell division protein FtsZ (Mycobacterium tuberculosis); test: Inhibition of Mycobacterium tuberculosis FtsZ polymerization expressed in Escherichia coli BL21 (DE3) using GTP as substrate assessed as reduction in aggregate formation at 40 to 80 uM by transmission electron microscopy; summary of the method: as §1
[5] = tested on: Mycobacterium tuberculosis; test: […]; assay type: functional
Summary of the method: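 Strains were grown at 37 °C in 7H9 Middlebrook broth with 10% OADC, 0.05% Tween and 0.2% glycerol. Compounds were dissolved in DMSO and serially diluted 2-fold, then bacteria were added. Plates were incubated 6 days at 37 °C, then 24 h more with Alamar Blue. MIC was the lowest concentration (μg/mL) that prevented the colour change. Run in triplicate.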

[6] = biological target: T1, Cell division protein FtsZ (Mycobacterium tuberculosis); test: Inhibition of Mycobacterium tuberculosis FtsZ polymerization expressed in Escherichia coli BL21 (DE3) using GTP as substrate assessed as reduction in density and population of FtsZ polymers at 40 to 80 uM by transmission electron microscopy; summary of the method: as §1
Vero = test: Cytotoxicity against Vero cells after 3 days by Alamar Blue assay; assay type: cell-based; conditions: Chlorocebus sabaeus, 72 h
Summary of the method: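 Vero (African green monkey kidney epithelial) cells were grown without CO₂ in L15 with antibiotics and heat-inactivated calf serum. Cells in medium with 2X Alamar Blue were added at 1.3×10^4 cells/well to 2-fold serial drug dilutions. Plates were incubated 3 days at 37 °C, and IC50 was calculated per the manufacturer's directions.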

Q: With `CCCCOC(=O)Nc1cc2nc(C3CCCCC3)[nH]c2cc1N(C)C` as the molecule, how does the inhibition [1] read?
A: Dose-dependent effect

Q: What about the inhibition [2] of the same molecule?
A: Active

Q: What about the inhibition [3] of the same molecule?
A: Active

Q: And the inhibition [4]?
A: Active

Q: What about the MIC ([5]; H37Rv, 144 h) of the same molecule?
A: 0.06 µg/mL (≈ 0.167 µM)

Q: What about the MIC ([5]; W210, 144 h) of the same molecule?
A: 0.06 µg/mL (≈ 0.167 µM)

Q: What about the inhibition [6] of the same molecule?
A: Active

Q: What about the IC50 (Vero) of the same molecule?
A: > 100 µg/mL
